Experimental data from different studies.
Target: Casein kinase I isoform alpha (CSNK1A1, Homo sapiens, UniProt P48729)
Sequence (P48729 1-304, as in one of the studies): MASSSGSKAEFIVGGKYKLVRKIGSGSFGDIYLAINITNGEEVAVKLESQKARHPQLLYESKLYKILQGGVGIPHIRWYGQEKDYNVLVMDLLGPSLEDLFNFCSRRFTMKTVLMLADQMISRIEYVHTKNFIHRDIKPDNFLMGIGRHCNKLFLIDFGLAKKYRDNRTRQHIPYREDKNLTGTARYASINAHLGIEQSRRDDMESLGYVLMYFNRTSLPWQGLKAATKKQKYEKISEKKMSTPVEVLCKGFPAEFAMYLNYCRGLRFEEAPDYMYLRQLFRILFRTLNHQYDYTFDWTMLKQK

Cc1cc(O)c(-c2ccc([C@@H](C)CN(C)C)cc2)c2c1[nH]c(=O)c1sccc12
inhibition (enzyme activity, inhibitor; 0.1 µM): 6.33%

COc1ccc2oc(-c3ccc4nc(N)oc4c3)c/c(=N\c3ccccc3NC(=O)CCN)c2c1
remaining binding (binding; 1 µM): 102%

C[C@H]1CC[C@H](n2c3cnccc3c3cnc(Nc4ccc5c(n4)CCN(C(=O)CO)C5)nc32)CC1
remaining signal (cell-free assay; 1 µM): 94%

CC#CC(=O)N1CCC[C@H]1c1nc(-c2ccc(C(=O)Nc3ccccn3)cc2)c2c(N)nccn12
inhibition (enzyme activity, inhibitor; 1 µM): 21%

COc1ccc2[nH]c3c4[nH]c5ccc(OC)cc5c4c4c(c3c2c1)C(=O)NC4=O
remaining binding (binding; 1 µM): 62%

C1=C/COCc2cc(ccc2OCCN2CCCC2)Nc2nccc(n2)-c2cccc(c2)COC/1
remaining binding (binding; 0.1 µM): 85%

CO[C@@H]1[C@H](N(C)C(=O)c2ccccc2)C[C@H]2O[C@]1(C)n1c3ccccc3c3c4c(c5c6ccccc6n2c5c31)C(=O)NC4
inhibition (enzyme activity, inhibitor; 1 µM): 33%

c1cc(Nc2cc(C3CC3)n[nH]2)nc(Nc2ccc3nc[nH]c3c2)n1
kon (binding, SPR): 5.43e+08 M⁻¹ s⁻¹

CCCCC(=O)Nc1ccc(-c2ccc3ncn(CCC)c(=O)c3c2)cn1
remaining binding (binding, competition with immobilised ligand; 0.5 µM): 89%

c1cc(-c2cnn3cc(-c4ccc(OCCN5CCCCC5)cc4)cnc23)ccn1
kon (binding, SPR): 2.49e+09 M⁻¹ s⁻¹

CC(C)S(=O)(=O)c1ccc2nccc(Nc3ccc4sc(C5CCCC5)nc4c3)c2c1
activity vs control (enzyme activity, inhibitor; 1 µM): 103%
